ChEMBL document CHEMBL1158589, “Benzimidazole and imidazole inhibitors of histone deacetylases: Synthesis and biological activity” (Bioorg Med Chem Lett, 2010)

Legend:
PC-3 = assay: Cytotoxicity against human PC3 cells assessed as NADH level after 72 hrs by MTS cells; format: functional, cell-based; conditions: PC-3, 72 h
How it was run: (§1)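 Human A549 lung, HL60 leukemia and PC3 prostate cancer lines incubated with compound for 72 h. Viability read by MTS colorimetric assay from remaining NADH; EC50 calculated; mean of at least two experiments.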

A549 = assay: Cytotoxicity against human A549 cells assessed as NADH level after 72 hrs by MTS cells; format: functional, cell-based; conditions: A549, 72 h; how it was run: as §1
Histone deacetylase 8 = target: T1, Histone deacetylase 8 (Homo sapiens, UniProt Q9BY41); assay: Inhibition of human recombinant HDAC8
T1 sequence (Q9BY41 whole entry): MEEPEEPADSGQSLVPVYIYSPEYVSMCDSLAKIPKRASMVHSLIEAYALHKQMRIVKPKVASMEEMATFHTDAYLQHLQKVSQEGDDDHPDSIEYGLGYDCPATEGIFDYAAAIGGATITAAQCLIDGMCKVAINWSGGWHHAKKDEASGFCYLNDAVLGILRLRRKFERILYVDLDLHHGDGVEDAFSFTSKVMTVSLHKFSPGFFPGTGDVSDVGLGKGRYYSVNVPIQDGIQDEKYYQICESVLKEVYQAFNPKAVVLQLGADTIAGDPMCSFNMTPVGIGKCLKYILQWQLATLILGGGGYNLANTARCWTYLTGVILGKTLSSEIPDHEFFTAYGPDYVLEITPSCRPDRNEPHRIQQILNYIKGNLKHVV

[1] = target: T2, Protein deacetylase HDAC6 (Homo sapiens, UniProt Q9UBN7); assay: Inhibition of human recombinant HDAC6
T2 sequence (Q9UBN7 whole entry): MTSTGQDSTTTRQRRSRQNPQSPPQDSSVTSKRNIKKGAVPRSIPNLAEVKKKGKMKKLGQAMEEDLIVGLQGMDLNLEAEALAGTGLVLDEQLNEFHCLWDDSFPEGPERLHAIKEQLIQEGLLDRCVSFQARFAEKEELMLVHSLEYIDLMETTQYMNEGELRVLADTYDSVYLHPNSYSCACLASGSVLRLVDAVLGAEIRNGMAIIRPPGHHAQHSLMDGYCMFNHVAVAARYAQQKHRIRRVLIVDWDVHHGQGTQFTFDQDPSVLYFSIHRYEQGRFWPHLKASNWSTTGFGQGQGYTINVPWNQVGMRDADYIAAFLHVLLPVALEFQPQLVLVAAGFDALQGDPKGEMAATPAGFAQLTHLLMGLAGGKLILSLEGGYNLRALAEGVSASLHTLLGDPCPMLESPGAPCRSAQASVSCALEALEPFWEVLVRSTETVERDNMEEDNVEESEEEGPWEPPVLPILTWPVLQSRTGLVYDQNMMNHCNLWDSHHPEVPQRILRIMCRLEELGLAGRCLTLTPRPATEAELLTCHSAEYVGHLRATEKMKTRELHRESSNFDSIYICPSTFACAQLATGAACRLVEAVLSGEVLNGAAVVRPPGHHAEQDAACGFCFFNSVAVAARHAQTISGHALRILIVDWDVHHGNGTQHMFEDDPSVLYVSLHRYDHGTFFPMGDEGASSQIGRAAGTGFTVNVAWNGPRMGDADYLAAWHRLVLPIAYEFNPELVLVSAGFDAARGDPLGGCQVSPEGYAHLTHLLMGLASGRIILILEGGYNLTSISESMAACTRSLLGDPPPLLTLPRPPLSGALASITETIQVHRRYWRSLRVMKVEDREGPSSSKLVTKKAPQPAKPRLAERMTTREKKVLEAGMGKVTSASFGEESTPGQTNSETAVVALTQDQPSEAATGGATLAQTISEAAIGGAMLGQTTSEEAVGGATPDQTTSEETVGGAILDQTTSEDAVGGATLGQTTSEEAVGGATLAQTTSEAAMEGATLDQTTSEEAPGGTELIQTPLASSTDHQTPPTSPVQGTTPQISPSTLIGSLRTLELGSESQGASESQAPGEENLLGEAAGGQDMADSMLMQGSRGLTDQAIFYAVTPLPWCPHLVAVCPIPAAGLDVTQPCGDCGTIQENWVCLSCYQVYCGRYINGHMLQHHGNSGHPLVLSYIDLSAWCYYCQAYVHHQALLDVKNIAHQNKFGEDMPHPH
How it was run: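 Purified recombinant human HDAC-2 or HDAC-6 at known enzyme concentration with tBOC(Ac)-Lys-AMC as substrate. IC50 is the mean of at least three experiments.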

HL-60 = assay: Cytotoxicity against human HL60 cells assessed as NADH level after 72 hrs by MTS cells; format: functional, cell-based; conditions: HL-60, 72 h; how it was run: as §1

Structure (SMILES)	EC50 (PC-3) [nM]	EC50 (A549) [nM]	IC50 (Histone deacetylase 8) [nM]	IC50 [1] [nM]	EC50 (HL-60) [nM]
CCN1CCC[C@@H](n2c(-c3cccc(/C=C/C(=O)NO)c3)nc(-c3ccccc3)c2C)C1	50	300	31	100	30
O=C(/C=C/c1cccc(-c2nc3ccccc3n2CCc2ccccc2)c1)NO	400	2500	25	31	300
CC(C)n1c(-c2cccc(/C=C/C(=O)NO)c2)nc2ccccc21	2500	5000	40	100	1000
CCN1CCC[C@@H](n2c(-c3cccc(/C=C/C(=O)NO)c3)nc(C)c2-c2ccccc2)C1	80	300	50	79	40
O=C(/C=C/c1cccc(-c2nc3ccccc3n2CCCc2ccccc2)c1)NO	4000	12000	25	20	1200
O=C(/C=C/c1cccc(-c2nc3ccccc3n2CCN2CCOCC2)c1)NO	5000	25000	400	160	1200
O=C(/C=C/c1cccc(-c2nc3ccccc3n2CCN2CCCC2)c1)NO	600	3100	63	–	500
O=C(/C=C/c1cccc(-c2nc3ccccc3n2CCN2CCCCC2)c1)NO	600	1200	100	40	300
C[C@H](c1ccccc1)n1c(-c2cccc(/C=C/C(=O)NO)c2)nc2ccccc21	10000	16000	20	40	3100
Cc1nc(-c2cccc(/C=C/C(=O)NO)c2)n(CCN2CCOCC2)c1C	5000	> 50000	200	160	1600
Cc1c(Cc2ccccc2)nc(-c2cccc(/C=C/C(=O)NO)c2)n1CCN1CCOCC1	1000	4000	50	79	300
Cc1c(-c2ccccc2)nc(-c2cccc(/C=C/C(=O)NO)c2)n1CCc1ccccc1	300	800	20	63	200
Cc1nc(-c2cccc(/C=C/C(=O)NO)c2)n(CCc2ccccc2)c1-c1ccccc1	500	1000	25	79	300
O=C(/C=C/c1cccc(-c2nc3ccccc3[nH]2)c1)NO	10000	25000	63	100	3100
CCN1CCC[C@@H](n2c(-c3cccc(/C=C/C(=O)NO)c3)nc(Cc3ccccc3)c2C)C1	40	100	50	100	30
Cc1nc(-c2cccc(/C=C/C(=O)NO)c2)n(CCN2CCOCC2)c1-c1ccccc1	1000	4000	79	120	300
Cc1nc(-c2cccc(/C=C/C(=O)NO)c2)n(CCN2CCOCC2)c1Cc1ccccc1	600	2500	63	79	200
O=C(/C=C/c1cccc(-c2nc3ccccc3n2Cc2ccccc2)c1)NO	1200	6300	40	63	5000
Cc1nc(-c2ccccc2)n(CCc2ccccc2)c1-c1cccc(/C=C/C(=O)NO)c1	–	–	50	79	–
